Results taken from ChEMBL document CHEMBL1124925, “Anticandidal properties of N3-(4-methoxyfumaroyl)-L-2,3-diaminopropanoic acid oligopeptides” (1990).
In brackets after ≈: the same amount, converted by molar mass. Non-standard residues stand in square brackets, D forms with d. Residues, ends and D or L forms follow the SMILES beside them. *: point of attachment. Fumaryl(OMe) = COC(=O)/C=C/C(=O)*; Dap = NC[C@H](N)C(=O)O

How the values were obtained:
[1] = system: Candida albicans; experiment: Tested for its intracellular cleavage rate in Candida albicans ATCC 26278.; type: functional
Method in brief: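 Cell-free extract came from cells grown overnight on Sabouraud medium at 30 °C with vigorous shaking. Cells were washed and extracted in 0.05 M phosphate buffer, pH 6.5; protein was measured by Lowry (Layne modification). Peptides at 200 μM in 0.005 M phosphate buffer were incubated with extract at 30 °C for 30 min. Samples were taken every 10 min and released amino acid was measured by Cd-ninhydrin.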

[2] = system: Candida albicans; experiment: In vitro antifungal activity against Candida albicans ATCC 26278.; type: functional
Method in brief: (§1)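 MIC by serial dilution in liquid YNB medium containing sodium glutamate, inoculated at 10^4 cells/mL; growth read turbidimetrically at 660 nm after 24 h at 30 °C. Strains were 16 fresh clinical isolates collected at the Medical Academy of Gdansk plus standard strain ATCC 26278.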

[3] = system: Candida albicans; experiment: In vitro antifungal activity against 16 clinical strains of Candida albicans.; type: functional; method in brief: as §1
[4] = system: Saccharomyces cerevisiae; experiment: In vitro antifungal activity against Saccharomyces cerevisiae ATCC 9763.; type: functional
[5] = system: Candida epidermidis; experiment: In vitro antifungal activity against Candida epidermidis OBS 6023.
[6] = system: Candida albicans; experiment: Tested for its rate of transport in Candida albicans ATCC 26278.; type: functional
[7] = system: Saccharomyces cerevisiae; experiment: Tested in vitro for antifungal activity against Saccharomyces cerevisiae ATCC 9763.; type: functional
[8] = system: Saccharomyces cerevisiae; experiment: In vitro for antifungal activity against Saccharomyces cerevisiae ATCC 9763.; type: functional
[9] = system: Candida epidermidis; experiment: In vitro antifungal activity against Candida epidermidis OBS 6023.; remark: listed apart in the source

SMILES | Cleavage rate [1] [nM/min/mg] | MIC [2] [µg/mL] | MIC [3] [µg/mL] | MIC [4] [µg/mL] | MIC [5] [µg/mL] | Transport rate [6] [nM/min/mg] | MIC [7] [µg/mL] | MIC [8] [µg/mL] | MIC [9] [µg/mL]
COC(=O)/C=C/C(=O)NC[C@H](NC(=O)[C@@H](N)CCSC)C(=O)N[C@@H](CCSC)C(=O)O | 4.8 | 0.3 (≈ 0.627 µM) | 0.15 (≈ 0.313 µM) | 50 (≈ 104 µM) | 110 (≈ 230 µM) | – | – | – | –
COC(=O)/C=C/C(=O)NC[C@H](NC(=O)[C@H](N)CCSC)C(=O)N[C@H](CCSC)C(=O)O | – | – | – | – | – | 2 | – | – | –
COC(=O)/C=C/C(=O)NC[C@H](NC(=O)[C@H](CCSC)NC(=O)[C@@H](N)CCSC)C(=O)O | 4.9 | 0.25 (≈ 0.522 µM) | 0.1 (≈ 0.209 µM) | – | 125 (≈ 261 µM) | – | 37.5 (≈ 78.4 µM) | – | –
CCC[C@H](NC(=O)[C@@H](N)CCCCN)C(=O)N[C@@H](CNC(=O)/C=C/C(=O)OC)C(=O)O | 51 | 0.025 (≈ 0.0564 µM) | 0.01 (≈ 0.0225 µM) | – | 125 (≈ 282 µM) | – | – | – | –
CCC[C@H](NC(=O)[C@H](CNC(=O)/C=C/C(=O)OC)NC(=O)[C@@H](N)CCC)C(=O)O | 8.9 | 0.05 (≈ 0.121 µM) | 0.01 (≈ 0.0241 µM) | – | 125 (≈ 302 µM) | 2.9 | – | 50 (≈ 121 µM) | –
COC(=O)/C=C/C(=O)NC[C@H](N)C(=O)N[C@@H](CCSC)C(=O)N[C@@H](C)C(=O)O | 4.9 | 0.25 (≈ 0.597 µM) | 0.1 (≈ 0.239 µM) | 15 (≈ 35.8 µM) | 50 (≈ 119 µM) | – | – | – | –
COC(=O)/C=C/C(=O)NC[C@H](NC(=O)[C@@H](CCSC)NC(=O)[C@@H](CCSC)NC(=O)[C@@H](N)CNC(=O)/C=C/C(=O)OC)C(=O)O | – | – | – | – | – | 1.2 | – | – | –
COC(=O)/C=C/C(=O)NC[C@H](NC(=O)[C@H](CCSC)NC(=O)[C@H](CCSC)NC(=O)[C@@H](N)CNC(=O)/C=C/C(=O)OC)C(=O)O | 5.8 | 0.25 (≈ 0.369 µM) | 0.25 (≈ 0.369 µM) | 75 (≈ 111 µM) | 75 (≈ 111 µM) | – | – | – | –
CCC[C@H](NC(=O)[C@@H](N)CCSC)C(=O)N[C@@H](CNC(=O)/C=C/C(=O)OC)C(=O)O | 17.3 | 0.125 (≈ 0.28 µM) | 0.05 (≈ 0.112 µM) | 7.5 (≈ 16.8 µM) | 130 (≈ 291 µM) | – | – | – | –
COC(=O)/C=C/C(=O)NC[C@H](NC(=O)[C@H](C)NC(=O)[C@@H](N)CCSC)C(=O)O | 15.2 | 0.75 (≈ 1.79 µM) | 0.25 (≈ 0.597 µM) | 7.5 (≈ 17.9 µM) | 125 (≈ 299 µM) | – | – | – | –
COC(=O)/C=C/C(=O)NC[C@H](NC(=O)[C@H](C)N)C(=O)N[C@@H](C)C(=O)O | 5.4 | 0.75 (≈ 2.09 µM) | 0.25 (≈ 0.698 µM) | 37.5 (≈ 105 µM) | 80 (≈ 223 µM) | 0.9 | – | – | –
COC(=O)/C=C/C(=O)NC[C@H](NC(=O)[C@H](CNC(=O)/C=C/C(=O)OC)NC(=O)[C@@H](N)CCSC)C(=O)O | 10 | 0.75 (≈ 1.37 µM) | 0.25 (≈ 0.458 µM) | 150 (≈ 275 µM) | 125 (≈ 229 µM) | – | – | – | –
COC(=O)/C=C/C(=O)NCC(N)C(=O)N[C@@H](CCSC)C(=O)N[C@@H](CNC(=O)/C=C/C(=O)OC)C(=O)O (some centres undefined) | 3 | 0.75 (≈ 1.37 µM) | 0.25 (≈ 0.458 µM) | 150 (≈ 275 µM) | 75 (≈ 137 µM) | 1.4 | – | – | –
COC(=O)/C=C/C(=O)NC[C@H](NC(=O)[C@H](CCSC)NC(=O)[C@H](CCSC)NC(=O)[C@H](CCSC)NC(=O)[C@@H](N)CCSC)C(=O)O (H-MMMM[Dap](Fumaryl(OMe))-OH) | 18.6 | 0.5 (≈ 0.675 µM) | 0.25 (≈ 0.337 µM) | 37.5 (≈ 50.6 µM) | – | – | – | – | 75 (≈ 101 µM)
COC(=O)/C=C/C(=O)NC[C@H](NC(=O)[C@H](CCSC)NC(=O)[C@H](CCSC)NC(=O)[C@@H](N)CCSC)C(=O)O (H-MMM[Dap](Fumaryl(OMe))-OH) | 23.7 | 0.75 (≈ 1.23 µM) | 0.25 (≈ 0.41 µM) | 100 (≈ 164 µM) | 75 (≈ 123 µM) | – | – | – | –
